According to article PMC8935478 (Journal of medicinal chemistry, 2021):

Tests used:
[1] = tested on: MV4;11; assay: Cell growth inhibition, CellTiter-Glo; assay type: cell-based, human
[2] = tested on: MOLM-13; assay: Cell growth inhibition, CellTiter-Glo; assay type: cell-based
[3] = tested on: HOXA9 mRNA in MV4;11 cells; assay: qRT-PCR gene expression in MV4; assay type: cell-based, human; settings: 24h of treatment
How it was run: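 Total RNA from in vitro-grown cells isolated with RNeasy. cDNA made with a High-Capacity reverse transcription kit. TaqMan gene expression assays with gene-specific primers amplified HOXA9, MEIS1, ITGAM, GAPDH and HPRT1. Relative transcript levels calculated by the comparative Ct method.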

[4] = tested on: MV4;11 subcutaneous tumors; assay: MV4; assay type: in vivo, mice; settings: 100 mg/kg daily for 26 days, oral gavage; 157 mm^3 at the beginning of the treatment
How it was run: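 Female C.B-17 SCID mice (5–6 weeks) implanted sc in the right flank with 5×10^6 MV4;11 cells in 1:1 Matrigel. Randomized once tumors reached the target volume. Dosed once daily by oral gavage at 10 ml/kg; vehicle 0.5% MC (400cP) + 0.2% Tween 80 (w/w). Body weight recorded daily. Calipers three times weekly; volume = 0.5×W×W×L; mean ± SEM. Regrowth followed to day 45 after treatment start.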

C=CC(=O)N1CCC[C@H](S(=O)(=O)c2ccc(N3CC(CN4CCC([C@@](CN5CCC5)(c5cccc(F)c5)[C@H]5CCC[C@@H]5NC(=O)OC)CC4)(OC)C3)cc2)C1 [Compound 22, Methyl ((1S,2R)-2-(1-(1-((1-(4-(((S)-1-acryloylpiperidin-3-yl)sulfonyl)phenyl)-3-methoxy-azetidin-3-yl)methyl)piperidin-4-yl)-2-(azetidin-1-yl)-1-(3-fluorophenyl)ethyl)-cyclopentyl)carbamate]
Times more potent than compound 21 ([1]; MV4;11): 2 times | Times more potent than compound 21 ([2]; MOLM-13): 2 times

C=CC(=O)N1CCC[C@@H](S(=O)(=O)c2ccc(N3CC(CN4CCC([C@@](CN5CCC5)(c5cccc(F)c5)[C@H]5CCC[C@@H]5NC(=O)OC)CC4)(OC)C3)cc2)C1 [Compound 23, Methyl ((1S,2R)-2-(1-(1-((1-(4-(((R)-1-acryloylpiperidin-3-yl)sulfonyl)phenyl)-3-methoxy-azetidin-3-yl)methyl)piperidin-4-yl)-2-(azetidin-1-yl)-1-(3-fluorophenyl)ethyl)cyclopentyl)-carbamate]
Times more potent than compound 21 ([1]; MV4;11): 2 times | Times more potent than compound 21 ([2]; MOLM-13): 2 times

COC(=O)N[C@H]1CCC[C@@H]1[C@](CN1CCC1)(c1cccc(F)c1)C1CCN(CC2(OC)CN(c3ccc(S(=O)(=O)C4CN(C(=O)/C=C/CN(C)C)C4)cc3)C2)CC1 [Compound 19, Methyl ((1S,2R)-2-(2-(azetidin-1-yl)-1-(1-((1-(4-((1-((E)-4-(dimethylamino)but-2-enoyl)-azetidin-3-yl)sulfonyl)phenyl)-3-methoxyazetidin-3-yl)methyl)piperidin-4-yl)-1-(3-fluorophenyl)ethyl)cyclopentyl)carbamate]
Fold more potent than compound 17 in inhibiting proliferation ([1]; MV4;11, ratio of IC50): 72 fold | Fold more potent than compound 17 in inhibiting proliferation ([2]; MOLM-13, ratio of IC50): 9 fold

CCC(=O)N1C[C@@H]2C[C@H]1CN2S(=O)(=O)c1ccc(N2CC(CN3CCC([C@@](CN4CCC4)(c4cccc(F)c4)[C@H]4CCC[C@@H]4NC(=O)OC)CC3)(OC)C2)cc1 [Compound 26, Methyl ((1S,2R)-2-(2-(azetidin-1-yl)-1-(3-fluorophenyl)-1-(1-((3-methoxy-1-(4-(((1S,4S)-5-propionyl-2,5-diazabicyclo[2.2.1]heptan-2-yl)sulfonyl)phenyl)azetidin-3-yl)methyl)piperidin-4-yl)ethyl)cyclopentyl)carbamate]
Times less potent than 24 in inhibition of cell growth ([1]; MV4;11): > 10 times | Times less potent than 24 in inhibition of cell growth ([2]; MOLM-13): > 10 times

C=CC(=O)N1C[C@@H]2C[C@H]1CN2S(=O)(=O)c1ccc(N2CC(CN3CCC([C@@](CN4CCC4)(c4cccc(F)c4)[C@H]4CCC[C@@H]4NC(=O)OC)CC3)(OC)C2)cc1 [Compound 24, Methyl ((1S,2R)-2-(1-(1-((1-(4-(((1S,4S)-5-acryloyl-2,5-diazabicyclo[2.2.1]heptan-2-yl)-sulfonyl)phenyl)-3-methoxyazetidin-3-yl)methyl)piperidin-4-yl)-2-(azetidin-1-yl)-1-(3-fluoro-phenyl)ethyl)cyclopentyl)carbamate]
Concentration as low as which HOXA9 gene expression is effectively modulated [3]: 10 nM | Fold more potent than compound 20 ([1]; MV4;11): 8–10 fold | Fold more potent than stereoisomer compound 25 ([1]; MV4;11, ratio of IC50): 40 fold | Average tumor volume on day 26 of the treatment [4]: 106 mm^3 | Fold more potent than compound 20 ([2]; MOLM-13): 8–10 fold | Fold more potent than stereoisomer compound 25 ([2]; MOLM-13, ratio of IC50): 9 fold

C=CC(=O)N1CC(S(=O)(=O)c2ccc(N3CC(CN4CCC([C@@](CN5CCC5)(c5cccc(F)c5)[C@H]5CCC[C@@H]5NC(=O)OC)CC4)(OC)C3)cc2)C1 [Compound 20, Methyl ((1S,2R)-2-(1-(1-((1-(4-((1-acryloylazetidin-3-yl)sulfonyl)phenyl)-3-methoxyazetidin-3-yl)methyl)piperidin-4-yl)-2-(azetidin-1-yl)-1-(3-fluorophenyl)ethyl)cyclopentyl)carbamate]
Fold less potent than compound 19 in inhibiting growth ([1]; MV4;11, ratio of IC50): 49 fold | Fold less potent than compound 19 in inhibiting growth ([2]; MOLM-13, ratio of IC50): 8 fold
